What all share (assay type): ADME
Data set [1] has as its system Liver microsome. As to the kind of experiment: Drug metabolism in Sprague-Dawley rat liver microsomes assessed as glucuronidation incubated for 5 mins prior to UDPGA addition measured after 5 to 30 mins by LC-UV analysis. The procedure, abridged: (§1)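 Microsomes or Sf-9 Supersomes (5 µg protein in 200 µL 100 mM potassium phosphate pH 7.4) pre-treated with alamethicin on ice 15 min; substrate 10 µM final (2% DMSO), MgCl2 and saccharolactone 10 mM each; 5 min preincubation at 37 °C, then UDPGA to start. Samples taken at 5, 10, 15, 30 min (or 2, 5, 10, 15 min) into ACN with internal standard; LC-UV-ESI-MS/MS.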
On the technique in general: Microsomes from liver hold many membrane-bound enzymes, among them those of drug oxidation.

Data set [2] concerns the target T1, UDP-glucuronosyltransferase 1A4 (Homo sapiens, UniProt P22310).
T1 sequence (P22310 whole entry): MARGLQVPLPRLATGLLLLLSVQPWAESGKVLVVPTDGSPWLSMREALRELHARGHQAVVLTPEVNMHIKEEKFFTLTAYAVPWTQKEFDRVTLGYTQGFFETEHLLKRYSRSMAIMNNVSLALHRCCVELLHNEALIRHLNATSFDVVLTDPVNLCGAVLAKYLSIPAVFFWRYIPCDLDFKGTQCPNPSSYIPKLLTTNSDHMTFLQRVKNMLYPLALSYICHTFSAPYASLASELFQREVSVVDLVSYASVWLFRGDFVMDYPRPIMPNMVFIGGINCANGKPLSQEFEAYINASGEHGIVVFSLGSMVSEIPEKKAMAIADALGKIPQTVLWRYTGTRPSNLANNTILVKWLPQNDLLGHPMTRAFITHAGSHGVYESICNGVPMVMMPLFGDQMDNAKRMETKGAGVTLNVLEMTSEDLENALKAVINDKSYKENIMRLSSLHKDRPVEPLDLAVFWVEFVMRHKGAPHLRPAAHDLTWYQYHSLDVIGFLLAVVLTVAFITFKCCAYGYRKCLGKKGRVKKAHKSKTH
Description: Drug metabolism assessed as human UGT1A4-mediated glucuronidation expressed in baculovirus infected insect sf9 cells incubated for 5 mins prior to UDPGA addition measured after 5 to 30 mins by LC-UV analysis. The method, boiled down: as §1

The subject of data set [3] is Liver microsome. As to the kind of experiment: Drug metabolism in human liver microsomes assessed as glucuronidation incubated for 5 mins prior to UDPGA addition measured after 5 to 30 mins by LC-UV analysis. The procedure, abridged: as §1
A short description of data set [4]: Drug metabolism in human kidney microsomes assessed as glucuronidation incubated for 5 mins prior to UDPGA addition measured after 5 to 30 mins by LC-UV analysis. The procedure, abridged:
as §1

For data set [5], the target named is T2, UDP-glucuronosyltransferase 2B17 (Homo sapiens, UniProt O75795).
T2 sequence (O75795 whole entry): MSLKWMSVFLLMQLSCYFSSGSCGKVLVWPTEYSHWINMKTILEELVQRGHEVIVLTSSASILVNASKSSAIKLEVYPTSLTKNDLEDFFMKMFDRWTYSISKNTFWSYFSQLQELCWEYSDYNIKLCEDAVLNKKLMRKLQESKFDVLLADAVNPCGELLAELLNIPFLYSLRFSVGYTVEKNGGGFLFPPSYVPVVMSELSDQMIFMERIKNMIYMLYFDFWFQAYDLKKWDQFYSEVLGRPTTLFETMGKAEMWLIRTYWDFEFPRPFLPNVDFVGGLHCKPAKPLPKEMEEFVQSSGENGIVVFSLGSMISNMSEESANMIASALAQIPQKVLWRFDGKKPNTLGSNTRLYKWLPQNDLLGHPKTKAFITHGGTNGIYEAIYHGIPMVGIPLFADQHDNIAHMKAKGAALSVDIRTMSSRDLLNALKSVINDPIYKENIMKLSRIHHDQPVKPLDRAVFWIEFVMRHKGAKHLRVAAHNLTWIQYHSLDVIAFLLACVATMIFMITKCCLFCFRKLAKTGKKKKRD
As to the kind of experiment: Drug metabolism assessed as human UGT2B17-mediated glucuronidation expressed in baculovirus infected insect sf9 cells incubated for 5 mins prior to UDPGA addition measured after 5 to 30 mins by LC-UV analysis. The method, boiled down:
as §1

Data set [6] deals with T3, UDP-glucuronosyltransferase 1A9 (Homo sapiens, UniProt O60656).
T3 sequence (O60656 whole entry): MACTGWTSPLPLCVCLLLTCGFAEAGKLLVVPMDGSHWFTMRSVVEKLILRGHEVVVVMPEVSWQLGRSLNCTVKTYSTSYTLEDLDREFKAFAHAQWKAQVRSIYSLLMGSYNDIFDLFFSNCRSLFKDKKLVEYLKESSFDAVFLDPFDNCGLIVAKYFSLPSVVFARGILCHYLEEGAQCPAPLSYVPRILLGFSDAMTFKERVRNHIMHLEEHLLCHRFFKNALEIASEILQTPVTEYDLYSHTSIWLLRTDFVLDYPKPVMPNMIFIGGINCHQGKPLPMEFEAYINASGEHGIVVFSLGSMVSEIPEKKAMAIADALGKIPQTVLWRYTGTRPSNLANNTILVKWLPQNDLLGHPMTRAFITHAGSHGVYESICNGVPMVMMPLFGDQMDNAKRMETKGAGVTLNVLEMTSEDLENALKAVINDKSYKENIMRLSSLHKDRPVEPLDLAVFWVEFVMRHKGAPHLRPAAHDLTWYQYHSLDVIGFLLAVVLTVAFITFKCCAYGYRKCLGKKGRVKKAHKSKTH
As to the kind of experiment: Drug metabolism assessed as human UGT1A9-mediated glucuronidation expressed in baculovirus infected insect sf9 cells incubated for 5 mins prior to UDPGA addition measured after 5 to 30 mins by LC-UV analysis. The method, boiled down: as §1

Data set [7] concerns the target T4, UDP-glucuronosyltransferase 2B7 (Homo sapiens, UniProt P16662).
T4 sequence (P16662 whole entry): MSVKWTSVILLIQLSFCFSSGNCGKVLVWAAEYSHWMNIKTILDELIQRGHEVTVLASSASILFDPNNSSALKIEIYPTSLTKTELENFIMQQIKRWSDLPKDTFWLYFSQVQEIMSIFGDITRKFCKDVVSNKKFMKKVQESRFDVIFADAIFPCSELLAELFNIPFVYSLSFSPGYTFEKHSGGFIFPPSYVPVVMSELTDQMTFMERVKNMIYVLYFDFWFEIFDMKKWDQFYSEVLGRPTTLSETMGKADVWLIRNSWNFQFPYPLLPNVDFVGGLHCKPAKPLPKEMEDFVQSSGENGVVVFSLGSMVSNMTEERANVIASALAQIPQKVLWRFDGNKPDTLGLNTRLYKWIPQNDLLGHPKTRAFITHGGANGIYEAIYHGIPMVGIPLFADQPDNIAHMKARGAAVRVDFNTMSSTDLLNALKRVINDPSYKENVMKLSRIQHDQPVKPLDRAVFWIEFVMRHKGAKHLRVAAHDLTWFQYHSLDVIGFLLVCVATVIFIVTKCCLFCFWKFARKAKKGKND
As to the kind of experiment: Drug metabolism assessed as human UGT2B7-mediated glucuronidation expressed in baculovirus infected insect sf9 cells incubated for 5 mins prior to UDPGA addition measured after 5 to 30 mins by LC-UV analysis. The procedure, abridged: as §1

The record followed here is ChEMBL document CHEMBL3525967, “In vitro glucuronidation of the antibacterial triclocarban and its oxidative metabolites” (Drug Metab Dispos, 2012).

Structures are written as SMILES.

As for `O=C(Nc1ccc(Cl)c(O)c1)Nc1ccc(Cl)c(Cl)c1`, the Drug metabolism was 8700 pmol/min/mg in the data set with Liver microsome [1]; “metabolite_not_detected” in data set [2]; 5200 pmol/min/mg in the data set with Liver microsome [3]; 4200 pmol/min/mg in data set [4]; “metabolite_not_detected” in data set [5]; 840 pmol/min/mg in data set [6]. Moreover, the Drug metabolism entry in data set [7] is “metabolite_not_detected”.
`O=C(Nc1ccc(Cl)c(Cl)c1)Nc1ccc(Cl)cc1O`: the Drug metabolism in the data set with Liver microsome [1] is 2600 pmol/min/mg; in data set [2], “metabolite_not_detected”; in the data set with Liver microsome [3], 2700 pmol/min/mg; in data set [4], 5600 pmol/min/mg; in data set [5], “metabolite_not_detected”; in data set [6], 1200 pmol/min/mg. Also, in data set [7] (BLD = below limit of detection), the Drug metabolism entry was “BLD”.
For the molecule `O=C(Nc1ccc(Cl)cc1)Nc1cc(Cl)c(Cl)cc1O`, the Drug metabolism in the data set on Liver microsome [1] was 5500 pmol/min/mg; in data set [2] it was “metabolite_not_detected”; with Liver microsome [3], 8500 pmol/min/mg; in data set [4], 7700 pmol/min/mg; in data set [5], “metabolite_not_detected”; in data set [6], 2400 pmol/min/mg. In addition, the Drug metabolism entry in data set [7] (BLD = below limit of detection) is on record as “BLD”.
